Compound activity as filed in PubChem BioAssay.
TCR-CD3 inh: blocks the human TCR-CD3 interaction | TAMRA-labeled TCR probe fluorescence, biochemical | inhibition, % at 9.4 µM | hit rate 0.37% among 360,000 | AID 651800;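 note: recombinant mutant TCR 2C K166C tagged with TAMRA read by polarization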
DAGLB inh: diacylglycerol lipase beta (human) inhibition; HEK293T DAGLB membrane lysate, EnzChek fluorogenic substrate; inhibition, % at 5.17 µM; hit rate 0.059% among 340,000; in the data active = inhibition above about 34%
HTRA1 inh: HTRA1 (human) protease inhibition; inhibition, % at 5.96 µM; Q92743; hit rate 0.5% among 340,000; recombinant HTRA1, FP-rhodamine activity-based probe, fluorescence polarization; AID 504803; in the data active = inhibition above about 36%
mABHD4 FP: ABHD4 (mouse) inhibition, primary FP screen; inhibition, % at 8.92 µM; purified mABHD4, FP-Rh probe fluorescence polarization; Q8VD66; hit rate 0.54% among 370,000;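 active = inhibition exceeding the mean over every tested compound plus 3 SD, cut at about 30% in these data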
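Test system: mouse ABHD4 enzyme, wild type. Reagent: FP-Rh fluorescent activity-based probe, added after compound pre-incubation. Timing: pre-incubation 45 min, probe exposure 60 min, at 25 °C. Technique: FP readout, ex 525 nm / em 598 nm. Benchmarks: high control S159A mutant with DMSO, low control median of compound wells.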
SIAE inh: human SIAE inhibition, primary screen. SIAE FP-Rh probe binding, fluorescence polarization. Q9HAT2. hit rate 0.69% among 370,000. AID 1053197. inhibition, % at 9.66 µM;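 active = inhibition above a cutoff: mean of compounds within the control limits plus 3 SD of those, cut at about 17% in these data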
Target sequence (Q9HAT2 whole entry, looked up): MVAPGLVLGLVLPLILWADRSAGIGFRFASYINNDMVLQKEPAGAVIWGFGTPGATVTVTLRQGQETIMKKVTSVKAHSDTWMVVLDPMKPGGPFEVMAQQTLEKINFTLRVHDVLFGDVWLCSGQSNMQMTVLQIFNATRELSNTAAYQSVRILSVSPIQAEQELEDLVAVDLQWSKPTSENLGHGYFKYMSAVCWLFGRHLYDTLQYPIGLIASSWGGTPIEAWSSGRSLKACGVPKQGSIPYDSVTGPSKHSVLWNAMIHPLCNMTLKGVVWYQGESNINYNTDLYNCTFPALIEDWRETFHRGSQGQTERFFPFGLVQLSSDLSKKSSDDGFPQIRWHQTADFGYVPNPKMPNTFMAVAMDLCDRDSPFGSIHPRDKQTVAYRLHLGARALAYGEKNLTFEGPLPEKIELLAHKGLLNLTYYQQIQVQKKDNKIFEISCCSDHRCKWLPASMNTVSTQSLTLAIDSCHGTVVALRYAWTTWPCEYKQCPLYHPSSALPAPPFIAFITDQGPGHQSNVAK
HTRA1 conf: HTRA1 (human) inhibition, confirmation. recombinant HTRA1, FP-rhodamine activity-based probe, fluorescence polarization. inhibition, % at 5.96 µM. shares compounds with HTRA1 inh. hit rate 66% among 1,600;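 active = mean inhibition over three repeats above a set limit taken from the earlier primary screen, cut at about 37% in these data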;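 note: inhibitors block probe binding so polarization drops and inhibition rises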
BSA TAMRA ctr: BSA probe counter-screen for TCR-CD3 inhibitors. shares compounds with TCR-CD3 inh. TAMRA-labeled BSA probe fluorescence counterscreen. inhibition, % at 9.4 µM. hit rate 10% among 1,200. AID 652035; in the data active = inhibition above about 23%
TCR-CD3 conf: confirmation of human TCR-CD3 interaction inhibitors; shares compounds with TCR-CD3 inh; TAMRA-labeled TCR probe fluorescence binding assay; inhibition, % at 9.4 µM; hit rate 48% among 1,200; AID 652036
ABHD4 confirm: confirmation of mouse ABHD4 inhibitors. inhibition, % at 8.92 µM. shares compounds with mABHD4 FP. hit rate 55% among 1,800. purified mABHD4, FP-Rh probe fluorescence polarization;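 active = mean inhibition across replicates above the hit cutoff set in the primary screen, cut at about 30% in these data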
SIAE confirm: confirmation of human SIAE inhibitors; inhibition, % at 9.66 µM; SIAE FP-Rh activity-based probe, fluorescence polarization; hit rate 13% among 2,300; shares compounds with SIAE inh;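 active = mean inhibition of the replicates above the hit cutoff set in the primary screen, cut at about 17% in these data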;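 note: inhibitors lower polarization as more probe stays unbound to SIAE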
A number is an active result; n = inactive; x = not tested or not shown; + = active, no number. The list is not random: actives were taken first. Their share in the collection is about 1.5%. Cut-off read from the data, not from the text of the source, unless noted: active = inhibition above about 19%; inactive = the rest.

SMILES	TCR-CD3 inh	DAGLB inh	HTRA1 inh	mABHD4 FP	SIAE inh	BSA TAMRA ctr	TCR-CD3 conf	others
COCc1[nH]nc2c1C(c1ccc(C)cc1)N(c1ccc(OC)cc1)C2=O (configuration not stated)	n	x	x	n	n	x	x
O=[N+]([O-])c1ccc(N=Nc2c(Cl)cc(O)cc2Cl)cc1	n	n	67	77	26	x	x	HTRA1 conf=73;ABHD4 confirm=85
CCOC(=O)[C@]12CCCCC/C=C\1N(CCc1ccc(Cl)cc1)C(=O)[C@H]2CC(=O)N1CCCCC1	x	x	x	n	n	x	x
Nc1ccc2cc3ccccc3cc2c1	n	n	n	n	n	x	x
CC(=O)C(=Nc1ccccc1Cl)NNc1ccc(Cl)cc1	n	n	47.3	42.9	17.8	x	x	HTRA1 conf=n;ABHD4 confirm=n;SIAE confirm=n
CCOC(=O)C1CCN(CC(O)COCc2cccs2)CC1 (configuration not stated)	23	n	n	n	n	n	n
Cc1cc2c(N)cccc2nn1	+	n	100.7	167.8	142.2	x	x	HTRA1 conf=n;ABHD4 confirm=116.4;SIAE confirm=65.1
CCC1(c2ccc(F)cc2)NC(=O)N(CC(=O)N2c3ccccc3NC(=O)C2(C)C)C1=O (configuration not stated)	n	n	n	n	n	x	x
Nc1ccc(N(CCO)CCO)cc1	27	n	n	n	n	n	n
Cc1cccnc1Nc1nc(-c2ccc(O)c(O)c2)cs1	n	n	81	35	n	x	x	HTRA1 conf=70;ABHD4 confirm=43
COc1ccc(C(=O)CSc2nnc(-c3cccc(Cl)c3)n2Cc2ccco2)cc1	x	x	x	n	n	x	x
O=C(N/N=C/c1ccc([N+](=O)[O-])cc1)c1cccs1	n	x	x	n	n	x	x
Oc1c(N=Nc2ccccn2)ccc2ccccc12	n	40	51	35	n	x	x	HTRA1 conf=38;ABHD4 confirm=n
C=CCCC1CN(Cc2ccc(OC)cc2)S(=O)(=O)c2c(cccc2N(C)S(=O)(=O)c2ccc(C)cc2)O1 (configuration not stated)	n	x	x	n	n	x	x
Cc1cc2c(nc1C)CCCN2S(=O)(=O)c1ccc(F)cc1	n	x	x	n	n	x	x
CCCCCCCCN1C(=O)N2Cc3cc(F)ccc3C2CS1(=O)=O (configuration not stated)	x	x	x	n	n	x	x
COC(=O)C1CN(Cc2cn(Cc3ccc(C)cc3)nn2)CCS(=O)(=O)N1Cc1ccc(OC)cc1 (configuration not stated)	x	x	x	n	n	x	x
Oc1[nH]c2ccccc2c1N=Nc1ccccn1	n	n	n	n	n	x	x
Cc1ccc(NC(=O)CS(=O)CC(=O)Nc2ccccc2-c2ccc(C)o2)cc1 (configuration not stated)	85.9	n	57.0	44.5	33.0	n	n	HTRA1 conf=n;ABHD4 confirm=n;SIAE confirm=n
O=C(N/N=C/c1cccc([N+](=O)[O-])c1O)c1cccs1	28.7	n	n	n	n	n	31.4
COc1cc2nc(Nc3ccc(C)c(Cl)c3)nc(N)c2cc1OC	n	n	36	42	58	x	x	HTRA1 conf=46;ABHD4 confirm=66;SIAE confirm=62
CC(=O)NC(c1cc(Cl)c2cccnc2c1O)C(C)C (configuration not stated)	n	n	52.9	n	n	x	x	HTRA1 conf=72.5
CCCCCCCCN1C(=O)[C@@H](CC(=O)N2CCN(C(=O)OCC)CC2)C[C@@]2(C(=O)OC)C1=C[C@H](C(C)(C)C)O[C@@H]2C	n	x	x	n	n	x	x
Cc1cc(C)c(S(=O)(=O)NCCn2c(C)cc3ccccc32)c(C)c1	71	n	66	60	24	n	n	HTRA1 conf=n;ABHD4 confirm=n;SIAE confirm=n
Cc1cc(=O)[nH]c(N=N/C(=N/Nc2ccc(O)cc2)c2ccccc2)n1	n	n	n	n	n	x	x
SMILES	TCR-CD3 inh	DAGLB inh	HTRA1 inh	mABHD4 FP	SIAE inh	BSA TAMRA ctr	TCR-CD3 conf	others
CCOC(=O)C1=NNC(C(=O)c2ccccc2)C1c1ccc(Cl)cc1 (configuration not stated)	n	n	n	n	n	x	x
O=C(N[C@H](C(=O)N1CCC[C@H]1C(=O)NC1CCCC1)C1CCCCC1)c1cccs1	n	x	x	n	n	x	x
Nc1nc(Sc2ccc([N+](=O)[O-])c3nonc23)c2[nH]cnc2n1	n	n	58.9	46.5	17.4	x	x	HTRA1 conf=71.3;ABHD4 confirm=48.6;SIAE confirm=n
COC(=O)/C(=C/Nc1ccc(O)cc1)[N+](=O)[O-]	99	n	45	94	25	n	n	HTRA1 conf=n;ABHD4 confirm=n;SIAE confirm=n
CN1C(=O)c2cc(NC(=O)Nc3ccc(F)c(F)c3)ccc2OC[C@H]2O[C@@H](CC(=O)O)CC[C@H]21	x	x	x	n	n	x	x
O=C(c1ccccc1)c1ccc2nc(-c3ccco3)c(-c3ccco3)nc2c1	n	n	45	44	25	x	x	HTRA1 conf=191;ABHD4 confirm=n;SIAE confirm=n
O=C(NNS(=O)(=O)c1ccccc1[N+](=O)[O-])c1cc2ccccc2cc1O	19.6	n	n	n	n	n	n
CC(C)(C)NC(=S)Nc1ccc(Br)cc1	n	n	n	n	n	x	x
O=C1C(NS(=O)(=O)c2cccs2)=C(N2CCN(c3cccc(C(F)(F)F)c3)CC2)C(=O)c2ccccc21	n	n	45	43	n	x	x	HTRA1 conf=69;ABHD4 confirm=70
CC(=O)NC(c1ccc(C)cc1)c1cc(Cl)c2cccnc2c1O (configuration not stated)	n	n	61.6	n	20.0	x	x	HTRA1 conf=75.6;SIAE confirm=n
O=C1CCCC(O)=C1N=Nc1ccc(C(=O)O)cc1	n	n	39.7	n	66.2	x	x	HTRA1 conf=n;SIAE confirm=n
Oc1ccc(NCc2cccc(OCc3ccccc3)c2)cc1	26.2	n	50.5	49.8	43.9	n	n	HTRA1 conf=n;ABHD4 confirm=n;SIAE confirm=n
C/C(=C\C(=O)c1cccnc1)Nc1ccc(O)cc1	89.5	n	63.5	72.4	26.3	n	n	HTRA1 conf=n;ABHD4 confirm=n;SIAE confirm=n
CCOC(=O)Cc1csc(NC(=O)NC2(C(F)(F)F)Oc3cc(Cl)c(Cl)cc3O2)n1	n	n	37	30	n	x	x	HTRA1 conf=64;ABHD4 confirm=n
O=C(Cc1cc(=O)[nH][nH]1)N/N=C/c1ccccc1C(F)(F)F	x	x	x	n	n	x	x
COc1ccc2[nH]c3c(c2c1)CCNC3c1ccc([N+](=O)[O-])o1 (configuration not stated)	n	n	43	n	21	x	x	HTRA1 conf=47;SIAE confirm=22
Cc1c(C(=O)O)cccc1-c1ccc(/C=N/n2cnnc2)o1	n	n	n	n	n	x	x
COCCNC(=O)C(=O)NNS(=O)(=O)c1ccc(Cl)cc1	n	n	n	n	n	x	x
CCOC(=O)C1=C(C(=O)OCC)C2N(Cc3ccc(Br)cc3)c3ccccc3[C@@]23C[C@@H](C(=O)OC)N(S(=O)(=O)c2ccc(C(F)(F)F)cc2)C3=N1 (some centres not stated)	n	x	x	n	n	x	x
